Test results published in PMC4948641 (ChemMedChem, 2015).
“And” between values parts separate entries of the source, which are not always exact repeats. Identical values can stand only once.

Experiments:
[1] = chemical stability with 5x DTT; format: physicochemical
PAMPA permeability = format: in vitro ADME; details: Pe
[2] = aqueous solubility in 1xPBS; format: physicochemical
[3] = plasma protein binding, mouse; format: in vitro ADME
[4] = tested on: isolated mouse liver mitochondria; experiment: mitochondrial respiration in isolated mouse liver mitochondria; format: biochemical
Outline: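 Isolated mouse liver mitochondria were treated with the test compound or solvent, and respiration was measured. Results are expressed as respiratory control ratio, reflecting the capacity to generate ATP. Values are the average ± SEM of ≥4 experiments.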

[5] = tested on: Fa2N-4 immortalized human hepatocytes; experiment: toxicity towards Fa2N-4 immortalized human hepatocytes; format: cell-based
[6] = as above; format: cell-based; details: human, Fa2N-4 immortalized hepatocytes
BBB PAMPA permeability = format: in vitro ADME; details: pH 7.4
[7] = hepatic microsome stability, mouse; format: in vitro ADME; details: liver microsomes, hepatic microsome stability (% remaining after 1 h)
[8] = tested on: mitochondrial permeability transition pore (PTP); experiment: Ca2+-induced mitochondrial swelling assay; format: biochemical; details: read-out: mitochondrial swelling EC50; isolated mouse liver mitochondria; 50 μM Ca2+
Outline: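 Mitochondria isolated from mouse liver take up 50 μM Ca2+ to trigger pore-dependent swelling. Swelling is followed across a range of test compound concentrations. Data are the average ± SEM of ≥ 4 experiments.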

[9] = hepatic microsome stability, human; format: in vitro ADME; details: liver microsomes, hepatic microsome stability (% remaining after 1 h)
[10] = tested on: mitochondrial permeability transition pore (PTP); experiment: Ca2+ retention capacity; format: biochemical; details: isolated mouse liver mitochondria
Outline: (§1)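 Isolated mouse liver mitochondria from wild-type or CyPD-knockout mice were used. Ca2+ retention capacity was taken as the amount of Ca2+ needed to open the pore. Mitochondria were treated across a concentration range of test compound or solvent, and results were expressed as the compound-to-solvent CRC ratio. Values are the average ± SEM of ≥4 experiments.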

plasma stability, human = format: in vitro ADME
plasma stability, mouse = format: in vitro ADME
IMM potential = experiment: Rhodamine 123 uptake counterscreen; format: biochemical; details: read-out: Rh123 uptake EC50, isolated mouse liver mitochondria
Outline: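 Isolated mouse liver mitochondria took up rhodamine 123 as a read-out of inner-membrane potential. The test compound was applied in a concentration series, and interference with Rh123 uptake was recorded. Values are the average ± SEM of ≥4 experiments.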

HeLa cells [11] = experiment: HeLa cell proliferation after 24-hour treatment; format: cell-based, human; details: ≤ 10 μM
Outline: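 HeLa cells were treated with the test compound at the indicated concentrations for 24 hours, and proliferation was then assessed. Values are the average ± SEM of ≥4 experiments.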

[12] = plasma protein binding, human; format: in vitro ADME
aqueous stability = format: physicochemical
[13] = tested on: mitochondrial permeability transition pore (PTP); experiment: CRC of permeabilized HeLa cells; format: cell-based, human
Outline: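 Ca2+ retention capacity was measured in permeabilized HeLa cells, 0.8 million cells per condition. The test compound was applied across a concentration range. Results are expressed as the compound-to-solvent CRC ratio, average ± SEM of ≥4 experiments.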

HeLa cells [14] = experiment: oxygen-consumption rate of intact HeLa cells; format: cell-based, human; details: ≤ 10 μM
[15] = tested on: mitochondrial permeability transition pore (PTP); experiment: CRC assay in CyPD-null mouse liver mitochondria; format: biochemical
Outline: as §1

Compound: O=C(Nc1ccc(CN2CCCCC2)cc1)c1cc(Cl)cc(OCc2ccccc2)c1 [Compound 4, 3-(benzyloxy)-5-chloro-N-(4-(piperidin-1-ylmethyl)phenyl)benzamide]
- chemical stability with 5× DTT, % parent remaining after 8 h [1]: 91%
- Papp (PAMPA permeability; Donor pH 5.0, Acceptor pH 7.4): 1300 ×10⁻⁶ cm/s
- Papp (PAMPA permeability; Donor pH 6.2, Acceptor pH 7.4): 1340 ×10⁻⁶ cm/s
- solubility ([2]; pH 5, aqueous buffer): 22.8 µg/mL and 52.5 µM
- solubility ([2]; pH 6.2, aqueous buffer): 22.6 µg/mL and 52.1 µM
- solubility ([2]; pH 7.4, aqueous buffer): 0.64 µg/mL and 1.5 µM
- fraction unbound at 1 μM [3]: 0.007
- fraction unbound at 10 μM [3]: 0.017
- effect on ATP synthesis ([4]; 5 μM): no effect
- respiratory control ratios, FCCP-stimulated and oligomycin-sensitive respiration ([4]; ≤ 10 μM, isolated mouse liver mitochondria): No significant differences
- selectivity, Fa2N-4 LC50 compared to mitochondrial swelling EC50 [5]: 114 fold
- CC50 [6]: 32 µM
- Papp (BBB PAMPA permeability): 113 ×10⁻⁶ cm/s
- remaining at 1 h ([7]; +NADPH): 30%
- remaining at 1 h ([7]; -NADPH): 74%
- EC50 [8]: 280 ± 24 nM
- remaining at 1 h ([9]; +NADPH): 61%
- remaining at 1 h ([9]; -NADPH): 67%
- CRC/CRC0 at 12.5 μM ([10]; 12.5 μM, compound-to-solvent CRC ratio): 19.5 ± 1.7
- maximum CRC ratio relative to CsA-treated mitochondria [10]: about 4 times
- remaining at 3 h (plasma stability, human): 39%
- remaining at 3 h (plasma stability, mouse): 35%
- EC50 (IMM potential): 24.5 ± 1.12 µM
- effect on HeLa cell proliferation (HeLa cells [11]): no effect
- fraction unbound at 1 μM [12]: 0.008
- fraction unbound at 10 μM [12]: 0.008
- aqueous stability (1:1 PBS/acetonitrile), % parent remaining after 48 h (aqueous stability): 93.4%
- effect on CRC of permeabilized HeLa cells [13]: concentration-dependent increase
- FCCP-stimulated and oligomycin-sensitive respiration (OCR) (HeLa cells [14]): No significant differences
- increase in CRC in CyPD-null mouse liver mitochondria [15]: 7 fold
